Columns and labels:
[1] = melting temperature; fluorescence melt of hairpins on a sequencing array, two-state fit, raised by 9.35 °C to match UV melts; conditions: sodium 0.088 M
Summary of the method: (§1)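 With Cy3 and quencher oligos annealed, library hairpins on a sequenced MiSeq flow cell were imaged for Cy3 fluorescence in 50 mM Na-HEPES pH 8.0, 25 mM NaCl, in 2.5 °C steps up to 60 °C. Melting temperature and folding enthalpy were derived from bootstrapped two-state fits of signals normalised to pre-quench Cy3 and to control constructs. Four replicates were combined by inverse variance, with fitted temperatures raised by 9.35 °C to match UV melts.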

[2] = folding enthalpy; higher = less favourable; fluorescence melt of hairpins on a sequencing array, two-state fit; conditions: sodium 0.088 M
Summary of the method: as §1

GATCCACCCTTGGATC ((((((....))))))
Tm [1]: 50.4 °C | folding enthalpy [2]: -34.8 kcal/mol

GTTCCGCGAAAGCGCAAC (((.(((....))).)))
Tm [1]: 38.4 °C | folding enthalpy [2]: -13.3 kcal/mol

GATCTCGGCGAGATC ((((((...))))))
Tm [1]: 59.6 °C | folding enthalpy [2]: -35.8 kcal/mol

GCGCTGCGAAAGCTCCGC (((..((....))..)))
Tm [1]: 49.4 °C | folding enthalpy [2]: -20.5 kcal/mol

GGACACGGAAACGTGTTC (.(((((....))))).)
Tm [1]: 54.9 °C | folding enthalpy [2]: -24.8 kcal/mol

GAATGGGGAAACTCATTC (((((.(....).)))))
Tm [1]: 40.1 °C | folding enthalpy [2]: -32.4 kcal/mol

GTCTTGCGAAAGCAGAC (((.(((....))))))
Tm [1]: 52.1 °C | folding enthalpy [2]: -22.8 kcal/mol

GCGCATGGAAACATGCAC (.(((((....))))).)
Tm [1]: 47.1 °C | folding enthalpy [2]: -12.5 kcal/mol

GGTACGCCGAAAGGCACC (((..(((....))))))
Tm [1]: 32 °C | folding enthalpy [2]: -8.21 kcal/mol

CGCCCGGAAACGGTAGCG ((((((....)))..)))
Tm [1]: 50.9 °C | folding enthalpy [2]: -30.4 kcal/mol

CGATTTCGGAAACGATCG (((..(((....))))))
Tm [1]: 29.6 °C | folding enthalpy [2]: -9.46 kcal/mol

GCATCCGGAAACGGGTGC (((.(((....))).)))
Tm [1]: 62.7 °C | folding enthalpy [2]: -39.5 kcal/mol

GACGGACGAAAGTCGTC (((.(((....))))))
Tm [1]: 55.6 °C | folding enthalpy [2]: -27.3 kcal/mol

GCTCTGCGAAAGCGCAGC (((..((....))..)))
Tm [1]: 37.6 °C | folding enthalpy [2]: -11.4 kcal/mol

GTTTCCGGAAACGGAAGC (.(((((....))))).)
Tm [1]: 49.3 °C | folding enthalpy [2]: -16.7 kcal/mol

GATCTTAGCAAAGATC ((((((....))))))
Tm [1]: 42.4 °C | folding enthalpy [2]: -30.9 kcal/mol

CGTACGAAAGTACG (((((....)))))
Tm [1]: 68.9 °C | folding enthalpy [2]: -26.7 kcal/mol

GTGTTGGGAAACTAGCAC (((.(.(....).).)))
Tm [1]: 31.8 °C | folding enthalpy [2]: -15.6 kcal/mol

GCAGCCGAAAGGCTTGC ((((((....))).)))
Tm [1]: 62 °C | folding enthalpy [2]: -15.3 kcal/mol

GCGGACGAAAGTCTCCGC ((((((....)))..)))
Tm [1]: 51.3 °C | folding enthalpy [2]: -25.7 kcal/mol

GCTGAAACGAAAGTTAGC (((..(((....))))))
Tm [1]: 35 °C | folding enthalpy [2]: -20.6 kcal/mol

GATCCGTGTTCGGATC ((((((....))))))
Tm [1]: 61.4 °C | folding enthalpy [2]: -36.2 kcal/mol

GGGTTCGAAAGAATCCCC ((((((....)))..)))
Tm [1]: 50.6 °C | folding enthalpy [2]: -15.9 kcal/mol

GCAACCGAAAGGTTATGC ((((((....)))..)))
Tm [1]: 44.1 °C | folding enthalpy [2]: -12.3 kcal/mol

GGCAGTCGAAAGACGGCC (((.(((....))).)))
Tm [1]: 67.8 °C | folding enthalpy [2]: -36.4 kcal/mol

GATCTTAGCTAAGATC ((((((....))))))
Tm [1]: 48.5 °C | folding enthalpy [2]: -43.9 kcal/mol

GTGCCGACGAAAGTCCAC (((..(((....))))))
Tm [1]: 53.8 °C | folding enthalpy [2]: -8.42 kcal/mol

GACTAAGGAAACTTAGTC (((((((....)))))))
Tm [1]: 52.5 °C | folding enthalpy [2]: -35.1 kcal/mol

GGTACCGAAAGGTGACC ((((((....))).)))
Tm [1]: 48.4 °C | folding enthalpy [2]: -21.5 kcal/mol

GAGGACGAAAGTCCGCTC ((((((....)))..)))
Tm [1]: 67.5 °C | folding enthalpy [2]: -12.1 kcal/mol

GCTCTGCGAAAGCAAGC (((.(((....))))))
Tm [1]: 48.2 °C | folding enthalpy [2]: -16.8 kcal/mol

GTAGTGCCGAAAGGCTAC (((..(((....))))))
Tm [1]: 36.2 °C | folding enthalpy [2]: -9.39 kcal/mol

GTCCCCGAAAGGGCCGAC ((((((....)))..)))
Tm [1]: 33 °C | folding enthalpy [2]: -12.1 kcal/mol

GTGCTACGAAAGTAACAC (((.(((....))).)))
Tm [1]: 46.7 °C | folding enthalpy [2]: -32.7 kcal/mol

GCGATGCGAAAGCGTGGC ((.(.((....)).).))
Tm [1]: 54.7 °C | folding enthalpy [2]: -21.6 kcal/mol

GCAGACGAAAGTCACTGC ((((((....)))..)))
Tm [1]: 39.5 °C | folding enthalpy [2]: -18.6 kcal/mol

GGAGGGGAAACCCTCC ((((((....))))))
Tm [1]: 62.8 °C | folding enthalpy [2]: -30.9 kcal/mol

GATCCGTGCACGGATC ((((((....))))))
Tm [1]: 66.5 °C | folding enthalpy [2]: -40.3 kcal/mol

GCTTGCGAAAGCATTAGC ((((((....)))..)))
Tm [1]: 42 °C | folding enthalpy [2]: -15.2 kcal/mol

GATCTTATGAAAGATC ((((((....))))))
Tm [1]: 40.6 °C | folding enthalpy [2]: -30.6 kcal/mol

GCGCGGCGAAAGCCCTGC ((..(((....)))..))
Tm [1]: 50.1 °C | folding enthalpy [2]: -13.5 kcal/mol

GAGACCGAAAGGTTACTC ((((((....)))..)))
Tm [1]: 34.8 °C | folding enthalpy [2]: -12.8 kcal/mol

GTCAGCACGAAAGTGGAC (((..(((....))))))
Tm [1]: 37.6 °C | folding enthalpy [2]: -18 kcal/mol

GGTGGTTCGAAAGAAACC (((..(((....))))))
Tm [1]: 41.5 °C | folding enthalpy [2]: -20.4 kcal/mol

GATCCTGATAGGATC ((((((...))))))
Tm [1]: 53.2 °C | folding enthalpy [2]: -31.6 kcal/mol

GTCAAGCCGAAAGGCGAC (((..(((....))))))
Tm [1]: 45.1 °C | folding enthalpy [2]: -12.2 kcal/mol

GAAACCCGAAAGGGATTC (((.(((....))).)))
Tm [1]: 49.3 °C | folding enthalpy [2]: -23.6 kcal/mol

GCTTTCGAAAGAAGAAGC ((((((....)))..)))
Tm [1]: 32.1 °C | folding enthalpy [2]: -22.2 kcal/mol

GCCTGGCGAAAGCCATGC ((.((((....)))).))
Tm [1]: 56.7 °C | folding enthalpy [2]: -17.2 kcal/mol

GATCTACCGGTAGATC ((((((....))))))
Tm [1]: 53.2 °C | folding enthalpy [2]: -43.4 kcal/mol

GCGAGAGATCGC ((((....))))
Tm [1]: 50.3 °C | folding enthalpy [2]: -17.5 kcal/mol

GCCAAGACGAAAGTCGGC (((..(((....))))))
Tm [1]: 54.6 °C | folding enthalpy [2]: -23.7 kcal/mol

GACTTAGGAAACTAAGCC (.(((((....))))).)
Tm [1]: 34.2 °C | folding enthalpy [2]: -21.9 kcal/mol

GATGGACCGAAAGGTATC (((..(((....))))))
Tm [1]: 26.8 °C | folding enthalpy [2]: -11.1 kcal/mol

GATCTTCATGAAGATC ((((((....))))))
Tm [1]: 51.1 °C | folding enthalpy [2]: -43.4 kcal/mol

GTGCGGGGAAACTCGCGC (.(((.(....).))).)
Tm [1]: 53.5 °C | folding enthalpy [2]: -24 kcal/mol

GTTCCCGGAAACGAGAAC ((((.((....)).))))
Tm [1]: 40.8 °C | folding enthalpy [2]: -30.2 kcal/mol

GATCGTGACTACGATC ((((((....))))))
Tm [1]: 61.2 °C | folding enthalpy [2]: -43.8 kcal/mol

GGTTTGGCGAAAGCCACC (((..(((....))))))
Tm [1]: 31.9 °C | folding enthalpy [2]: -8.59 kcal/mol

GGGGATGCGAAAGCACCC (((..(((....))))))
Tm [1]: 56.2 °C | folding enthalpy [2]: -17.2 kcal/mol

GATCGACATGTCGATC ((((((....))))))
Tm [1]: 61.3 °C | folding enthalpy [2]: -41.7 kcal/mol

GATCTAGATTTAGATC ((((((....))))))
Tm [1]: 38.4 °C | folding enthalpy [2]: -28.4 kcal/mol

GATCGTAGCACGATC ((((((...))))))
Tm [1]: 56.5 °C | folding enthalpy [2]: -34.8 kcal/mol

ATCTCGAAAGAGAT (((((....)))))
Tm [1]: 51.1 °C | folding enthalpy [2]: -20.9 kcal/mol

GAAACGCGAAAGCGTTC (((.(((....))))))
Tm [1]: 50.6 °C | folding enthalpy [2]: -8.94 kcal/mol

GTGATCGGAAACGACCAC (((.(((....))).)))
Tm [1]: 47.6 °C | folding enthalpy [2]: -42 kcal/mol

GCACTCGAAAGAGACTGC ((((((....)))..)))
Tm [1]: 34.6 °C | folding enthalpy [2]: -17 kcal/mol

GCAGACGAAAGTCTTTGC ((((((....)))..)))
Tm [1]: 37.1 °C | folding enthalpy [2]: -14.4 kcal/mol

GCAGTAGGAAACTACCAC (..((((....))))..)
Tm [1]: 19.6 °C | folding enthalpy [2]: -6.77 kcal/mol

GAGCCTGGAAACGGGTTC ((.((.(....).)).))
Tm [1]: 36.4 °C | folding enthalpy [2]: -27.5 kcal/mol

GGGTCATCGAAAGATCCC (((..(((....))))))
Tm [1]: 34.5 °C | folding enthalpy [2]: -20.3 kcal/mol

GCACCTCCGAAAGGATGC (((..(((....))))))
Tm [1]: 36.5 °C | folding enthalpy [2]: -21.9 kcal/mol

GATCTGTCTTCAGATC ((((((....))))))
Tm [1]: 51.4 °C | folding enthalpy [2]: -38.7 kcal/mol

GATCATACATATGATC ((((((....))))))
Tm [1]: 47.7 °C | folding enthalpy [2]: -40.7 kcal/mol

GATGCGCGAAAGCGAATC (((.(((....))).)))
Tm [1]: 57.2 °C | folding enthalpy [2]: -22.3 kcal/mol

GGAGCAGGAAACTGCTCC (((((((....)))))))
Tm [1]: 69.1 °C | folding enthalpy [2]: -33.4 kcal/mol

GATCGATTGGTCGATC ((((((....))))))
Tm [1]: 53.2 °C | folding enthalpy [2]: -37.6 kcal/mol

GATCATGTTCATGATC ((((((....))))))
Tm [1]: 52.5 °C | folding enthalpy [2]: -43.1 kcal/mol

GTCATACGAAAGTAGAC (((.(((....))))))
Tm [1]: 42.4 °C | folding enthalpy [2]: -28.2 kcal/mol

GGTGCGGGAAACCGCGTC (..((((....))))..)
Tm [1]: 44.1 °C | folding enthalpy [2]: -11.5 kcal/mol

GTATCAGAAATGATAC ((((((....))))))
Tm [1]: 45.6 °C | folding enthalpy [2]: -31.6 kcal/mol

GATACAGGAAACTGTGTC ((.((((....)))).))
Tm [1]: 44.9 °C | folding enthalpy [2]: -25.9 kcal/mol

GTGCCTGGAAACAGGTGC (..((((....))))..)
Tm [1]: 48.9 °C | folding enthalpy [2]: -23.2 kcal/mol

GATCATCTAATGATC ((((((...))))))
Tm [1]: 47.2 °C | folding enthalpy [2]: -34.5 kcal/mol

GTAGGCGGAAACGCCTGC (.(((((....))))).)
Tm [1]: 56.7 °C | folding enthalpy [2]: -18.6 kcal/mol

GCGTCCCCGAAAGGGCGC (((..(((....))))))
Tm [1]: 65.2 °C | folding enthalpy [2]: -24.3 kcal/mol

GCGACGCGAAAGCTCCGC (((..((....))..)))
Tm [1]: 50.6 °C | folding enthalpy [2]: -20.2 kcal/mol

GATCTAAAATAGATC ((((((...))))))
Tm [1]: 38.6 °C | folding enthalpy [2]: -17.1 kcal/mol

AGAATGAAAATTCT (((((....)))))
Tm [1]: 25.9 °C | folding enthalpy [2]: -10.8 kcal/mol

GGGTGGTCGAAAGACCCC (((..(((....))))))
Tm [1]: 53.4 °C | folding enthalpy [2]: -15.8 kcal/mol

GTGAACCGAAAGGTCCAC (((.(((....))).)))
Tm [1]: 49.8 °C | folding enthalpy [2]: -24.6 kcal/mol

GACAGCCCGAAAGGGGTC (((..(((....))))))
Tm [1]: 34.6 °C | folding enthalpy [2]: -11.4 kcal/mol
